Here are results for 1 compound from ChEMBL document CHEMBL5614410, “Design, Synthesis, and Evaluation of p53Y220C Acetylation Targeting Chimeras (AceTACs)” (J Med Chem, 2024).

The subject of this assay is Cellular tumor antigen p53 (Homo sapiens), P04637 [Y220C]. The experiment in a line: Stabilization of p53Y220C mutant (unknown origin) expressed in human NCI-H1299 cells assessed as increase in melting temperature incubated for 1 hr by CETSA analysis. It is filed as cell-based. An outline of the steps:
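CETSA: NCI-H1299 (p53Y220C) stable cells were treated with DMSO or 100 μM for 1 h, then heated from 32 to 50 °C. Soluble p53 was detected by Western blot. Results are representative of at least two independent experiments.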

For orientation: ΔTm means the change in melting temperature against a reference sample. As to `C=C(C)C(=O)n1cc(C)c2c(-c3ccc4c(c3)CCN(C)C4)cncc21`, the ΔTm is 8.3 °C.
